Experimental data as given in ChEMBL document CHEMBL4834474, “Terphenyl-Based Small-Molecule Inhibitors of Programmed Cell Death-1/Programmed Death-Ligand 1 Protein-Protein Interaction” (J Med Chem, 2021).
Activity calls are given as the source filed them. No cut-off for these calls is given here.

What was measured:
Jurkat = assay: Cytotoxicity against human Jurkat effector cells at 10 uM after 48 hrs; type: cell-based
In short: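 Jurkat-ECs (PD-1, NFAT-RE luciferase) exposed to increasing compound concentrations, DMSO constant at 0.1%. After 48 h, tetrazolium redox dye added for a further 2 h at 37 °C, 5% CO2. Absorbance at 590 nm, 750 nm reference. Survival relative to DMSO controls; mean ± SD of three independent experiments; EC50 from dose–response curve.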

[1] = target: T1, Programmed cell death protein 1/Programmed cell death 1 ligand 1 (Homo sapiens) (UniProt Q15116+Q9NZQ7); assay: Inhibition of PD-1/PD-L1 interaction in human Jurkat cells cocultured with CHO cells expressing PD-Ll/TCRAct assessed as activation of effector Jurkat cells at 0.01 to 100 uM incubated for 6 hrs by luciferase reporter gene based immune checkpoint blockade cell-based assay; conditions: dose 0.01-100 µM
In short: (§1)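 CHO/TCRAct/PD-L1, CHO/TCRAct or CHO-K1 cells seeded at 10,000/well. Next day overlaid with Jurkat-ECs (20,000/well) plus compound dilutions, DMSO held at 0.1%. Incubated 6 h at 37 °C, 5% CO2; luciferase reagent added for 20 min at room temperature; luminescence read. Fold induction over DMSO-treated cells; mean ± SD, 3–5 experiments; EC50 by Hill fit.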

[2] = target: T1, Programmed cell death protein 1/Programmed cell death 1 ligand 1 (Homo sapiens); assay: Inhibition of PD-1/PD-L1 interaction in human Jurkat cells cocultured with CHO cells expressing TCRAct assessed as activation of effector Jurkat cells incubated for 6 hrs by luciferase reporter gene based immune checkpoint blockade cell-based assay; in short: as §1
[3] = target: T1, Programmed cell death protein 1/Programmed cell death 1 ligand 1 (Homo sapiens); assay: Inhibition of PD-1/PD-L1 interaction in human PBMCs cocultured with CHO cells expressing PD-L1/TCRAct assessed as increase in INFgamma expression at 0.1 to 2.5 uM incubated for 48 hrs by TCA; type: cell-based; conditions: PBMC, dose 0.1-2.5 µM
In short: (§2)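 Culture supernatants taken from 48 h cocultures of PBMCs with CHO/TCRAct/PD-L1 cells (compound 0.1, 0.5, 2.5 μM). IL-2, IL-6, IL-10, IFN-γ, TNFα quantified by cytometric bead array against standard curves. Per donor, normalized to untreated PBMC plus CHO/TCRAct coculture. Mean ± SEM of four donors; one-way ANOVA, Fisher post hoc.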

[4] = target: T1, Programmed cell death protein 1/Programmed cell death 1 ligand 1 (Homo sapiens); assay: Inhibition of PD-1/PD-L1 interaction in human PBMCs cocultured with CHO cells expressing PD-L1/TCRAct assessed as increase in IL-2 expression at 0.1 to 2.5 uM incubated for 48 hrs by TCA; type: cell-based; conditions: PBMC, dose 0.1-2.5 µM; in short: as §2
[5] = target: T1, Programmed cell death protein 1/Programmed cell death 1 ligand 1 (Homo sapiens); assay: Inhibition of PD-1/PD-L1 interaction in human PBMCs cocultured with CHO cells expressing PD-L1/TCRAct assessed as increase in TNFalpha expression at 0.1 to 2.5 uM incubated for 48 hrs by TCA; type: cell-based; conditions: PBMC, dose 0.1-2.5 µM; in short: as §2
[6] = target: T1, Programmed cell death protein 1/Programmed cell death 1 ligand 1 (Homo sapiens); assay: Inhibition of PD-1/PD-L1 interaction in human PBMCs cocultured with in CHO cells expressing PD-L1/TCRAct assessed as increase in HLA-DR expression on CD8+ T cells at 0.1 to 2.5 uM incubated for 48 hrs by flow cytometry; type: cell-based; conditions: PBMC, dose 0.1-2.5 µM
In short: (§3)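 PBMCs isolated by density gradient from healthy donor blood (citrate dextrose anticoagulant). 3 × 10^5 cells added to preseeded CHO/TCRAct/PD-L1 cells with compound at 0.1, 0.5 or 2.5 μM, 0.1% DMSO as control. Cocultured 48 h at 37 °C, 5% CO2. Detached cells stained 20 min at RT for CD4, CD8, CD69, CD25, HLA-DR, PD-1; flow cytometry. Four donors; one-way ANOVA with Fisher post hoc.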

[7] = target: T1, Programmed cell death protein 1/Programmed cell death 1 ligand 1 (Homo sapiens); assay: Inhibition of PD-1/PD-L1 interaction in human PBMCs cocultured with CHO cells expressing PD-L1/TCRAct assessed as increase in HLA-DR expression on CD4+ T cells at 0.1 to 2.5 uM incubated for 48 hrs by flow cytometry; type: cell-based; conditions: PBMC, dose 0.1-2.5 µM; in short: as §3
[8] = target: T1, Programmed cell death protein 1/Programmed cell death 1 ligand 1 (Homo sapiens); assay: Inhibition of PD-1/PD-L1 interaction in human PBMCs cocultured with CHO cells expressing PD-L1/TCRAct assessed as increase in IL-10 expression at 0.1 to 2.5 uM incubated for 48 hrs by TCA; type: cell-based; conditions: PBMC, dose 0.1-2.5 µM; in short: as §2
[9] = target: T1, Programmed cell death protein 1/Programmed cell death 1 ligand 1 (Homo sapiens); assay: Inhibition of PD-1/PD-L1 interaction in human PBMCs cocultured with CHO cells expressing PD-L1/TCRAct assessed as increase in CD25 expression on CD4+ T cells at 0.1 to 2.5 uM incubated for 48 hrs by flow cytometry; type: cell-based; conditions: PBMC, dose 0.1-2.5 µM; in short: as §3
[10] = target: T1, Programmed cell death protein 1/Programmed cell death 1 ligand 1 (Homo sapiens); assay: Inhibition of PD-1/PD-L1 interaction in human PBMCs cocultured with CHO cells expressing PD-L1/TCRAct assessed as increase in CD25 expression on CD8+ T cells at 0.1 to 2.5 uM incubated for 48 hrs by flow cytometry; type: cell-based; conditions: PBMC, dose 0.1-2.5 µM; in short: as §3
[11] = target: Programmed cell death 1 ligand 1 (Homo sapiens) (UniProt Q9NZQ7); assay: Binding affinity to human PD-L1 assessed as induction of protein dimerization by 1H NMR method
[12] = target: T1, Programmed cell death protein 1/Programmed cell death 1 ligand 1 (Homo sapiens); assay: Inhibition of PD-1/PD-L1 interaction in human PBMCs cocultured with CHO cells expressing PD-L1/TCRAct assessed as increase in IL-6 expression at 0.1 to 2.5 uM incubated for 48 hrs by TCA; type: cell-based; conditions: PBMC, dose 0.1-2.5 µM; in short: as §2
[13] = target: T1, Programmed cell death protein 1/Programmed cell death 1 ligand 1 (Homo sapiens); assay: Inhibition of PD-1/PD-L1 interaction in human PBMCs cocultured with CHO cells expressing PD-L1/TCRAct assessed as increase in PD-1 receptor expression on CD8+ T cells at 0.1 to 2.5 uM incubated for 48 hrs by flow cytometry; type: cell-based; conditions: PBMC, dose 0.1-2.5 µM; in short: as §3
[14] = target: T1, Programmed cell death protein 1/Programmed cell death 1 ligand 1 (Homo sapiens); assay: Inhibition of PD-1/PD-L1 interaction in human PBMCs cocultured with CHO cells expressing PD-L1/TCRAct assessed as increase in PD-1 receptor expression on CD4+ T cells at 0.1 to 2.5 uM incubated for 48 hrs by flow cytometry; type: cell-based; conditions: PBMC, dose 0.1-2.5 µM; in short: as §3
[15] = target: Programmed cell death 1 ligand 1 (Mus musculus) (UniProt Q9EP73); assay: Binding affinity to mouse PD-L1 assessed as induction of protein dimerization by 1H NMR method
Chain of Programmed cell death 1 ligand 1 (Mus musculus) (Q9EP73 whole entry): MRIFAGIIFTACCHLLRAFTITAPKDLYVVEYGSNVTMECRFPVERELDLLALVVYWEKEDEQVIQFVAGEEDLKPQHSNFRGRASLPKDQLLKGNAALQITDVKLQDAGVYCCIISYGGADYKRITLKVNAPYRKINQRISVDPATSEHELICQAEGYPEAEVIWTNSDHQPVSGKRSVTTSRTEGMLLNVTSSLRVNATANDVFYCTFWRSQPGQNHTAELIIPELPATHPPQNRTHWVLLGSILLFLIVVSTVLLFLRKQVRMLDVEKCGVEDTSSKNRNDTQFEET

Chain of Programmed cell death 1 ligand 1 (Homo sapiens) (Q9NZQ7 whole entry): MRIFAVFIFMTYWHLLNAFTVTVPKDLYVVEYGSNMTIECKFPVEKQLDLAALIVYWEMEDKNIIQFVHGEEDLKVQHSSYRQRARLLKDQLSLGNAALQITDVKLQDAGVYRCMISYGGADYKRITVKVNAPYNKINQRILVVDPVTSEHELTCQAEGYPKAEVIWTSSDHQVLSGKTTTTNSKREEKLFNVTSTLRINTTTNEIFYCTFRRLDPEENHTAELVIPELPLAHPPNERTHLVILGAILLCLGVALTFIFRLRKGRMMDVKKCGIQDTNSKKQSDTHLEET

COc1cc(-c2cccc(-c3ccc4c(c3)OCCO4)c2Cl)ccc1CNCCNS(C)(=O)=O
Activity (Jurkat): Non-Toxic | inhibition [1]: Active | inhibition [2]: inactive

COc1cc(-c2cccc(-c3ccc4c(c3)OCCO4)c2Cl)ccc1CNC(CO)(CO)CO
inhibition [3]: Active | Activity (Jurkat): Non-Toxic | inhibition [4]: Active | inhibition [1]: Active | inhibition [5]: Active | inhibition [6]: Active | inhibition [7]: Active | inhibition [8]: Active | inhibition [9]: Active | inhibition [10]: Active | Activity [11]: Active | inhibition [12]: Active | inhibition [13]: Active | inhibition [14]: Active | Activity [15]: inactive | inhibition [2]: inactive

CC(=O)NCCNCc1ccc(-c2cccc(-c3ccc4c(c3)OCCO4)c2Cl)cc1OCC#N
Activity [11]: Active

COc1cc(-c2cccc(-c3ccc4c(c3)OCCO4)c2Cl)ccc1CNC(CO)CO
Activity (Jurkat): Non-Toxic | inhibition [1]: Active | inhibition [2]: inactive

COc1cc(-c2cccc(-c3ccc4c(c3)OCCO4)c2Cl)ccc1CNCCNC(N)=O
Activity (Jurkat): Non-Toxic | inhibition [1]: Active | inhibition [6]: inactive | inhibition [7]: inactive | inhibition [9]: inactive | inhibition [10]: inactive | inhibition [13]: Active | inhibition [14]: Active | inhibition [2]: inactive

COc1cc(-c2cccc(-c3ccc4c(c3)OCCO4)c2Cl)ccc1CNCCNC(=O)CN
Activity (Jurkat): Non-Toxic | inhibition [1]: Active | inhibition [2]: inactive

COc1cc(-c2cccc(-c3ccc4c(c3)OCCO4)c2Cl)ccc1CNCCNC(C)=O
Activity (Jurkat): Non-Toxic | inhibition [1]: Active | Activity [11]: Active | inhibition [2]: inactive
